The source made the active and inactive calls. No cut-off for these calls is given here.
Key:
[1] = biological target: Insulin receptor (Homo sapiens) (UniProt P06213); assay: Inhibition of activated IR (unknown origin) assessed as residual activity at 50 uM relative to control
Method in brief: (§1)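 Profiling panel of 44 human kinases. ATP set to each kinase's Km. Run in duplicate; duplicates within 15–17% of each other.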

[2] = biological target: Rho-associated protein kinase 1 (Homo sapiens) (UniProt Q13464); assay: Inhibition of ROCK1 (unknown origin) assessed as residual activity at 50 uM relative to control; method in brief: as §1
[3] = biological target: T1, Casein kinase II subunit alpha (Homo sapiens, UniProt P68400); assay: Inhibition of recombinant human GST-tagged CK2alpha in presence of ATP by radiometric kinase assay
T1 sequence (P68400 whole entry): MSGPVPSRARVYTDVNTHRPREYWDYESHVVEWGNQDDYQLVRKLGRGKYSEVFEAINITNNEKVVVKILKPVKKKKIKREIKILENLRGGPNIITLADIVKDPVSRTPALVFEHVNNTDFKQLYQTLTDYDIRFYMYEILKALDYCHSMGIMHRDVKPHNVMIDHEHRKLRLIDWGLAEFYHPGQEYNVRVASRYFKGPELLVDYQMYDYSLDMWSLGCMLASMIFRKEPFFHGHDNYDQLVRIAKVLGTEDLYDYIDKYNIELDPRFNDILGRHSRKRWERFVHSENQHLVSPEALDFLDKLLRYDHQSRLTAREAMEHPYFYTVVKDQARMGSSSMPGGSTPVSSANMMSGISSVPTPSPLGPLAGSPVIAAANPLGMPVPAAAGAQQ

[4] = biological target: Calcium/calmodulin-dependent protein kinase type 1 (Homo sapiens) (UniProt Q14012); assay: Inhibition of CAMK1 (unknown origin) assessed as residual activity at 50 uM relative to control
Method in brief: (§2)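 Selectivity profiling against a panel of 44 human kinases. For each kinase, ATP was set to that kinase's Km. Values are residual activity in duplicate assays.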

[5] = biological target: Tyrosine-protein kinase Fyn (Homo sapiens) (UniProt P06241); assay: Inhibition of FYN (unknown origin) assessed as residual activity at 50 uM relative to control; method in brief: as §2
[6] = biological target: Aurora kinase B (Homo sapiens) (UniProt Q96GD4); assay: Inhibition of aurora B (unknown origin) assessed as residual activity at 50 uM relative to control; method in brief: as §1
Chain of Aurora kinase B (Homo sapiens) (Q96GD4 whole entry): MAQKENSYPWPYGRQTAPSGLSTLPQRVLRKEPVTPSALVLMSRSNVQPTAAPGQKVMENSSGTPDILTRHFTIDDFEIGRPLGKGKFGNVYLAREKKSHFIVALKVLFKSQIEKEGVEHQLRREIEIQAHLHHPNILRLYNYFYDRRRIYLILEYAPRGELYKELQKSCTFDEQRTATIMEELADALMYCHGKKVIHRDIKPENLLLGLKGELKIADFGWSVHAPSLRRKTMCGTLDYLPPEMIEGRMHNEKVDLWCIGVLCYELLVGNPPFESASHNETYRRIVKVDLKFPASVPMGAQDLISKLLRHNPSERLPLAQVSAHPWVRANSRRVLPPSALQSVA

[7] = biological target: Glycogen synthase kinase-3 beta (Homo sapiens) (UniProt P49841); assay: Inhibition of GSK3beta (unknown origin) assessed as residual activity at 50 uM relative to control; method in brief: as §2
Chain of Glycogen synthase kinase-3 beta (Homo sapiens) (P49841 whole entry, looked up): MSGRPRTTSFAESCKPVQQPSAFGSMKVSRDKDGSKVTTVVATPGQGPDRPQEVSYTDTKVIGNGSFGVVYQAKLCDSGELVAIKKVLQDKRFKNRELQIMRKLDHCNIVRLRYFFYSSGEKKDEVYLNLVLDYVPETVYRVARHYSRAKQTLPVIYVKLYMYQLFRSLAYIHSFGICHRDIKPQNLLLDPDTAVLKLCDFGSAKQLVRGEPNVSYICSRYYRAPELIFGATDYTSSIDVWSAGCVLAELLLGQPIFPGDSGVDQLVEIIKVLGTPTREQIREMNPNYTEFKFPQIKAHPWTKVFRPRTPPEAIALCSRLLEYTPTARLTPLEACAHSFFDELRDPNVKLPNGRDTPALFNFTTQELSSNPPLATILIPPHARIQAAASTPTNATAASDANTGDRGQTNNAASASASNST

[8] = biological target: Dual specificity mitogen-activated protein kinase kinase 1 (Homo sapiens) (UniProt Q02750); assay: Inhibition of MEK1 (unknown origin) assessed as residual activity at 50 uM relative to control; method in brief: as §2
[9] = biological target: Serine/threonine-protein kinase STK11 (Homo sapiens) (UniProt Q15831); assay: Inhibition of LKB1 (unknown origin) assessed as residual activity at 50 uM relative to control; method in brief: as §2
[10] = biological target: Tyrosine-protein kinase JAK2 (Homo sapiens) (UniProt O60674); assay: Inhibition of JAK2 (unknown origin) assessed as residual activity at 50 uM relative to control; method in brief: as §2
[11] = biological target: Tyrosine-protein kinase Lyn (Homo sapiens) (UniProt P07948); assay: Inhibition of LYN (unknown origin) assessed as residual activity at 50 uM relative to control; method in brief: as §2
[12] = biological target: Cyclin-dependent kinase 2/cyclin E1 (Homo sapiens) (UniProt P24864+P24941); assay: Inhibition of CDK2/cyclin E (unknown origin) assessed as residual activity at 50 uM relative to control; type: protein-complex assay; method in brief: as §2
[13] = biological target: Serine/threonine-protein kinase mTOR (Homo sapiens) (UniProt P42345); assay: Inhibition of MTOR (unknown origin) assessed as residual activity at 50 uM relative to control; method in brief: as §2
[14] = biological target: T2, Casein kinase II alpha/beta (Homo sapiens) (UniProt P67870+P68400); assay: Inhibition of recombinant human GST-tagged CK2alpha2/CK2beta2 at 15 uM in presence of ATP by radiometric kinase assay; type: protein-complex assay
T2 sequence (P67870 2-215 limits assumed): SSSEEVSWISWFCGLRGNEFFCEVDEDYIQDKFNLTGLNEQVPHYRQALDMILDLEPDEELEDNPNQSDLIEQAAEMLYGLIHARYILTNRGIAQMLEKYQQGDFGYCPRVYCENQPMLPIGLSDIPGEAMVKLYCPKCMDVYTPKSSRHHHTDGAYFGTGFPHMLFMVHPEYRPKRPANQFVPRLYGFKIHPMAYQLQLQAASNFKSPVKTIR
T2 sequence (P68400 whole entry partner): as the sequence (P68400 whole entry) above

[15] = biological target: T2, Casein kinase II alpha/beta (Homo sapiens); assay: Inhibition of recombinant human GST-tagged CK2alpha2/CK2beta2 at 20 uM in presence of ATP and increasing CK2beta levels by radiometric kinase assay; type: protein-complex assay
Method in brief: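 CK2α fixed at 150 nM and inhibitor fixed at 20 μM. CK2β was titrated at increasing concentrations and activity was read in the radiometric assay.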

[16] = biological target: Serine/threonine-protein kinase Chk2 (Homo sapiens) (UniProt O96017); assay: Inhibition of CHK2 (unknown origin) assessed as residual activity at 50 uM relative to control; method in brief: as §2
Chain of Serine/threonine-protein kinase Chk2 (Homo sapiens) (O96017 whole entry): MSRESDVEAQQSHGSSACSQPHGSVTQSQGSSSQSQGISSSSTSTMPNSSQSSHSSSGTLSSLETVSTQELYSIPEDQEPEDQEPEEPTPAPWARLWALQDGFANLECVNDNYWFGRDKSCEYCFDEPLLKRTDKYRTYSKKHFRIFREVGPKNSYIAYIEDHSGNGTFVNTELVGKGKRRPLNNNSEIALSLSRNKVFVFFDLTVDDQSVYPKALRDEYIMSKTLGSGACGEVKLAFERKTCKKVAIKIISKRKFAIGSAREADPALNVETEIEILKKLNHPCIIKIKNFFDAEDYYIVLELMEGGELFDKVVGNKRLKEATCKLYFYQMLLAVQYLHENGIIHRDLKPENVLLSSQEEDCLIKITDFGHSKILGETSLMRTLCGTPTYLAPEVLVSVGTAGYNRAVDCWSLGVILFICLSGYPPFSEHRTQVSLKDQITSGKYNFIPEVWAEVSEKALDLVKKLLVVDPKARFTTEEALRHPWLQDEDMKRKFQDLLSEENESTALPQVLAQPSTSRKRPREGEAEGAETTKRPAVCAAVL

[17] = biological target: RAC-alpha serine/threonine-protein kinase (Homo sapiens) (UniProt P31749); assay: Inhibition of PKBalpha (unknown origin) assessed as residual activity at 50 uM relative to control; method in brief: as §1
Homo sapiens = organism: Homo sapiens; assay: Inhibition of PKA (unknown origin) assessed as residual activity at 50 uM relative to control; method in brief: as §2
[18] = biological target: RAF proto-oncogene serine/threonine-protein kinase (Homo sapiens) (UniProt P04049); assay: Inhibition of cRAF (unknown origin) assessed as residual activity at 50 uM relative to control; method in brief: as §1
[19] = biological target: Dual specificity tyrosine-phosphorylation-regulated kinase 2 (Homo sapiens) (UniProt Q92630); assay: Inhibition of DYRK2 (unknown origin) assessed as residual activity at 50 uM relative to control; method in brief: as §2
[20] = biological target: Homeodomain-interacting protein kinase 2 (Homo sapiens) (UniProt Q9H2X6); assay: Inhibition of HIPK2 (unknown origin) assessed as residual activity at 50 uM relative to control; method in brief: as §2
[21] = biological target: Protein kinase C alpha type (Homo sapiens) (UniProt P17252); assay: Inhibition of PKCalpha (unknown origin) assessed as residual activity at 50 uM relative to control; method in brief: as §1
[22] = biological target: Mitogen-activated protein kinase 1 (Homo sapiens) (UniProt P28482); assay: Inhibition of MAPK1 (unknown origin) assessed as residual activity at 50 uM relative to control; method in brief: as §2
[23] = biological target: Cyclin-dependent kinase 1/cyclin B1 (Homo sapiens) (UniProt P06493+P14635); assay: Inhibition of CDK1/cyclin B (unknown origin) assessed as residual activity at 50 uM relative to control; type: protein-complex assay; method in brief: as §2
[24] = biological target: CDK9/cyclin T1 (Homo sapiens) (UniProt O60563+P50750); assay: Inhibition of CDK9/cyclin T1 (unknown origin) assessed as residual activity at 50 uM relative to control; type: protein-complex assay; method in brief: as §2
[25] = biological target: 5'-AMP-activated protein kinase catalytic subunit alpha-1 (Homo sapiens) (UniProt Q13131); assay: Inhibition of AMPKalpha1 (unknown origin) assessed as residual activity at 50 uM relative to control; method in brief: as §2
[26] = biological target: Proto-oncogene tyrosine-protein kinase Src (Homo sapiens) (UniProt P12931); assay: Inhibition of cSRC (unknown origin) assessed as residual activity at 50 uM relative to control; method in brief: as §1
[27] = biological target: Homeodomain-interacting protein kinase 3 (Homo sapiens) (UniProt Q9H422); assay: Inhibition of HIPK3 (unknown origin) assessed as residual activity at 50 uM relative to control; method in brief: as §2
[28] = biological target: T1, Casein kinase II subunit alpha; assay: Mixed-type inhibition of recombinant human GST-tagged CK2alpha in presence of ATP by Lineweaver-Burk plot analysis
[29] = biological target: CDK6/cyclin D3 (Homo sapiens) (UniProt P30281+Q00534); assay: Inhibition of CDK6/cyclin D3 (unknown origin) assessed as residual activity at 50 uM relative to control; type: protein-complex assay; method in brief: as §2
[30] = biological target: Platelet-derived growth factor receptor alpha (Homo sapiens) (UniProt P16234); assay: Inhibition of PDGFRalpha (unknown origin) assessed as residual activity at 50 uM relative to control; method in brief: as §2
Chain of Platelet-derived growth factor receptor alpha (Homo sapiens) (P16234 whole entry): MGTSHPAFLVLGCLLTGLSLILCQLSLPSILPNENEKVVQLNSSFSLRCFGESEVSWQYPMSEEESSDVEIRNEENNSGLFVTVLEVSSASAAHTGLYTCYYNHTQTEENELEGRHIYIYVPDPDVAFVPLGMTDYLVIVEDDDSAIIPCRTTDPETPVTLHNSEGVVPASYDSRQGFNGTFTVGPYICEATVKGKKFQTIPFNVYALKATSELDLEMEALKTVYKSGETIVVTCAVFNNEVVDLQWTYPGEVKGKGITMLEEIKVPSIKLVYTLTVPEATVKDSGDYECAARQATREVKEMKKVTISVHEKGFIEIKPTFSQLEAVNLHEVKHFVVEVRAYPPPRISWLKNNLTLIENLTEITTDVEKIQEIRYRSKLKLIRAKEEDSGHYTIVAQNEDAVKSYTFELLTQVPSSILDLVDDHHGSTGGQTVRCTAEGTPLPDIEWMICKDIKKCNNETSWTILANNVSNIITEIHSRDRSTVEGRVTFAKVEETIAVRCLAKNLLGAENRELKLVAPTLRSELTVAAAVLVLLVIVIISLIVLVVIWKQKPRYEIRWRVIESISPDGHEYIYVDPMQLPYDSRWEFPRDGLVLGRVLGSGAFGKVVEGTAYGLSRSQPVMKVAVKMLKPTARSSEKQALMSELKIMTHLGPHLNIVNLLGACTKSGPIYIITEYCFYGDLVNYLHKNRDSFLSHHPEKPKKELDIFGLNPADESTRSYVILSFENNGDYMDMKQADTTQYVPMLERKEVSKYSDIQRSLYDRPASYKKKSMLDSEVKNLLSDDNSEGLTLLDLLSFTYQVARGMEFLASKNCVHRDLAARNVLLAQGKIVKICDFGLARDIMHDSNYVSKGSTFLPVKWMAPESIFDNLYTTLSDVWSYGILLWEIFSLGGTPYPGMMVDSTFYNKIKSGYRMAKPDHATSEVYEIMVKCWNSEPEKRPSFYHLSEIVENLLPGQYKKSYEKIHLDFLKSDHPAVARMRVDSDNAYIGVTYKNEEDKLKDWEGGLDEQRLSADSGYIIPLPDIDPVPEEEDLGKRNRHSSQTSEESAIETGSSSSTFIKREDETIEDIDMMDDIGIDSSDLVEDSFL

[31] = biological target: Ribosomal protein S6 kinase alpha-1 (Homo sapiens) (UniProt Q15418); assay: Inhibition of RSK1 (unknown origin) assessed as residual activity at 50 uM relative to control; method in brief: as §1
[32] = biological target: Tyrosine-protein kinase Yes (Homo sapiens) (UniProt P07947); assay: Inhibition of YES (unknown origin) assessed as residual activity at 50 uM relative to control; method in brief: as §1
Chain of Tyrosine-protein kinase Yes (Homo sapiens) (P07947 2-543 limits assumed): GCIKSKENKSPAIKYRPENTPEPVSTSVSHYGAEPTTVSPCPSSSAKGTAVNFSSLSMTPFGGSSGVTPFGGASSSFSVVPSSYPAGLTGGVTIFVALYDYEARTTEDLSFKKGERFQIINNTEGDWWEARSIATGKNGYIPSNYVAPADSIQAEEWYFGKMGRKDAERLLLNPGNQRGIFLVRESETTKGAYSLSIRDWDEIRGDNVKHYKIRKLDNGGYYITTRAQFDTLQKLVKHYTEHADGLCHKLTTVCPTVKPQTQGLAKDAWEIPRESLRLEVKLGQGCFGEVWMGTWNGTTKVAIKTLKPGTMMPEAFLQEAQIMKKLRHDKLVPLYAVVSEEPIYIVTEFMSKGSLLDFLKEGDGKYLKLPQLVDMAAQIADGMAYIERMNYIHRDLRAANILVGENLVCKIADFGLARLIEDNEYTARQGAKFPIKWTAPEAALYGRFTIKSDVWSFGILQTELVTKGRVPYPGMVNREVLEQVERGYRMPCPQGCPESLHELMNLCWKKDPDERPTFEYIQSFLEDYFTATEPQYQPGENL

[33] = biological target: Homeodomain-interacting protein kinase 1 (Homo sapiens) (UniProt Q86Z02); assay: Inhibition of HIPK1 (unknown origin) assessed as residual activity at 50 uM relative to control; method in brief: as §2

Chain of Insulin receptor (Homo sapiens) (P06213 28-758 limits assumed): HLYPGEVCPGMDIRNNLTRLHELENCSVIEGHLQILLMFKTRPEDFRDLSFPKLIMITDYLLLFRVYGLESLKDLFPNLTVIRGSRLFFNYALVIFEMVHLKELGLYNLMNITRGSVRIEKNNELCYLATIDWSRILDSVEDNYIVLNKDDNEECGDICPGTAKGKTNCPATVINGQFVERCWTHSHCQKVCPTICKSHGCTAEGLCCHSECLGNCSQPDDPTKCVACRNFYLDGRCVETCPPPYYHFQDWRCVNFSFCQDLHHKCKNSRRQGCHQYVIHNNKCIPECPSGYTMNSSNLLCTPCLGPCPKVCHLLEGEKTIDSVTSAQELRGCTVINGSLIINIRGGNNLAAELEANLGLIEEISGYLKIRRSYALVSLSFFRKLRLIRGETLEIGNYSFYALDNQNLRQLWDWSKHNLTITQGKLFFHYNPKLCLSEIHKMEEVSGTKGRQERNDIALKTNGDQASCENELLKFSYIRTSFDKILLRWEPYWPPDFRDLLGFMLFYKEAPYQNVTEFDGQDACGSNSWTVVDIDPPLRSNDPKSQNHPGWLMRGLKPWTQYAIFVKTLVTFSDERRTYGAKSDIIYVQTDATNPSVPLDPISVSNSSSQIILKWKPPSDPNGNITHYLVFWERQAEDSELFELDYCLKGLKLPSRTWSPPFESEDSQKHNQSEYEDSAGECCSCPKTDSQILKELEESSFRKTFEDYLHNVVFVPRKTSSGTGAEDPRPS
Chain of Insulin receptor (Homo sapiens) (P06213 763-1382 limits assumed): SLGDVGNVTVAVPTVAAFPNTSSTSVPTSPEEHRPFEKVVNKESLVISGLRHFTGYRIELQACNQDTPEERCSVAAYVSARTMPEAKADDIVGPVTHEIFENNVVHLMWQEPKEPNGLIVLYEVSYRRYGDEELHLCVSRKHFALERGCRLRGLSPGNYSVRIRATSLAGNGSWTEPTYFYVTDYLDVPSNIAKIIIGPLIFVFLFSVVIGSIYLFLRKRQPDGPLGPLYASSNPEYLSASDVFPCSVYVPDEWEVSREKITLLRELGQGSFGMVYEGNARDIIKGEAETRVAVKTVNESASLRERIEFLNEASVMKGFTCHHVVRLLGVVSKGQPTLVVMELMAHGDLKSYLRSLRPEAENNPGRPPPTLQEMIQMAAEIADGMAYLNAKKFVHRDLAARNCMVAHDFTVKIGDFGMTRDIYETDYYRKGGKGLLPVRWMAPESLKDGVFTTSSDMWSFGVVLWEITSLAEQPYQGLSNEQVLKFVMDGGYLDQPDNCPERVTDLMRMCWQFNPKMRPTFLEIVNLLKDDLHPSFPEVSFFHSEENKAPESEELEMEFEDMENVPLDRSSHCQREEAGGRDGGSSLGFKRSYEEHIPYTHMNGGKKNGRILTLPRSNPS

## O=C(O)c1ccc(Nc2nc(-c3cccc([N+](=O)[O-])c3)cs2)cc1
[1]
  Activity: 93%
[2]
  Activity: 100%
[3]
  IC50: 7 µM
[4]
  Activity: 101%
[5]
  Activity: 97%
[6]
  Activity: 74%
[7]
  Activity: 79%
[8]
  Activity: 103%
[9]
  Activity: 85%
[10]
  Activity: 104%
[11]
  Activity: 104%
[12]
  Activity: 101%
[13]
  Activity: 104%
[14]
  inhibition: Active
[15]
  inhibition: Active
[16]
  Activity: 89%
[17]
  Activity: 85%
Homo sapiens
  Activity: 87%
[18]
  Activity: 92%
[19]
  Activity: 78%
[20]
  Activity: 83%
[21]
  Activity: 86%
[22]
  Activity: 84%
[23]
  Activity: 89%
[24]
  Activity: 99%
[25]
  Activity: 71%
[26]
  Activity: 97%
[27]
  Activity: 98%
[28]
  Ki: 1.6 µM
[29]
  Activity: 95%
[30]
  Activity: 65%
[31]
  Activity: 99%
[32]
  Activity: 100%
[33]
  Activity: 97%
